≈ marks a conversion by molar mass, not a printed value.
Tests used:
Influenza A virus H3N2 [1] = assay: microbe, parasite or virus in culture; type: functional, Influenza A virus (A/Hong Kong/1/1968(H3N2)), Chorioallantoic membrane; settings: 48 h
Influenza A virus = assay: microbe, parasite or virus in culture; type: functional, Chorioallantoic membrane; settings: A/Puerto Rico/8/1934(H1N1), 48 h
[2] = Toxicity in hen chorioallantoic membrane assessed as maximum tolerable concentration causing no morphological changes; set-up: species or system Gallus gallus; settings: chicken, read-out: Activity
Outline: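 Surviving chorioallantoic membrane cultures (membranes only) from 11-13-day-old embryonated hen's eggs were exposed to increasing concentrations and followed for 72 h. MTC was the highest concentration causing no morphological changes in the CAM.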

Influenza A virus H3N2 [3] = type: functional, Influenza A virus (A/Hong Kong/1/1968(H3N2)), Chorioallantoic membrane
Influenza A virus H3N2 [4] = type: functional, Influenza A virus (A/Hong Kong/1/1968(H3N2)), Chorioallantoic membrane; remark: listed apart in the source
Influenza A virus H3N2 [5] = type: functional, Influenza A virus (A/Hong Kong/1/1968(H3N2)), Chorioallantoic membrane; remark: listed apart in the source
Influenza A virus H3N2 [6] = type: functional, Influenza A virus (A/Hong Kong/1/1968(H3N2)), Chorioallantoic membrane; remark: listed apart in the source
Influenza A virus H3N2 [7] = type: functional, Influenza A virus (A/Hong Kong/1/1968(H3N2)), Chorioallantoic membrane; remark: listed apart in the source
Influenza A virus H3N2 [8] = type: functional, Influenza A virus (A/Hong Kong/1/1968(H3N2)), Chorioallantoic membrane; remark: listed apart in the source
Influenza A virus H3N2 [9] = type: functional, Influenza A virus (A/Hong Kong/1/1968(H3N2)), Chorioallantoic membrane; remark: listed apart in the source
Influenza A virus H3N2 [10] = assay: Antiviral activity against influenza A virus (A/Hong Kong/1/1968(H3N2)) infected in hen eggs assessed as hemagglutinination titre level at 1 mg/ml; type: functional
Outline: (§1)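 11-day-old embryonated hen's eggs received 0.2 ml of substance 1 h before infection with A/Hong Kong/1/68 (H3N2) from allantoic fluid. Read-out was the mean geometrical hemagglutination titer, compared with a virus control for each dose.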

Influenza A virus H3N2 [11] = assay: Antiviral activity against influenza A virus (A/Hong Kong/1/1968(H3N2)) infected in hen eggs assessed as hemagglutinination titre level at 2.5 mg/ml; type: functional
Outline: as §1

Influenza A virus H3N2 [12] = assay: Antiviral activity against influenza A virus (A/Hong Kong/1/1968(H3N2)) infected in hen eggs assessed as hemagglutinination titre level at 5 mg/ml; type: functional
Outline: as §1

[13] = Toxicity in hen egg assessed as maximum tolerable concentration causing no morphological changes; set-up: species or system Gallus gallus; settings: chicken, read-out: Activity

## COc1cc(/C=C/C(=O)OCCc2ccccc2)ccc1O
Influenza A virus H3N2 [1]
  MIC: > 50 µg/mL
Influenza A virus
  MIC: > 50 µg/mL
[2]
  MNTC: 50 µg/mL

## CC(C)CCOC(=O)/C=C/c1ccc(O)c(O)c1
Influenza A virus H3N2 [1]
  MIC: 25 µg/mL (≈ 99.9 µM)
Influenza A virus
  MIC: 25 µg/mL (≈ 99.9 µM)
[2]
  MNTC: 50 µg/mL

## O=C(/C=C/c1ccc(O)c(O)c1)OCc1ccccc1 [BENZYL CAFFEATE]
Influenza A virus H3N2 [1]
  MIC: 25 µg/mL (≈ 92.5 µM)
Influenza A virus
  MIC: > 50 µg/mL
[2]
  MNTC: 50 µg/mL

## COc1cc(/C=C/C(=O)OCc2ccccc2)ccc1O [BENZYL FERULATE]
Influenza A virus H3N2 [1]
  MIC: > 50 µg/mL
Influenza A virus
  MIC: > 50 µg/mL
[2]
  MNTC: 50 µg/mL

## O=C(/C=C/c1ccc(O)c(O)c1)OCCc1ccccc1 [CAFFEIC ACID PHENETHYL ESTER]
Influenza A virus H3N2 [1]
  MIC: 25 µg/mL (≈ 87.9 µM)
Influenza A virus
  MIC: 50 µg/mL (≈ 176 µM)
[2]
  MNTC: 50 µg/mL

## COc1cc(/C=C/C(=O)OCCC(C)C)ccc1O [ISOPENTYL FERULATE]
Influenza A virus H3N2 [1]
  MIC: 50 µg/mL (≈ 189 µM)
Influenza A virus
  MIC: > 200 µg/mL
[2]
  MNTC: 400 µg/mL
Influenza A virus H3N2 [3]
  log10CCID50: 3
Influenza A virus H3N2 [4]
  log10CCID50: 1.5
Influenza A virus H3N2 [5]
  log10CCID50: 1.5
Influenza A virus H3N2 [6]
  log10CCID50: <1
Influenza A virus H3N2 [7]
  deltalog10CCID50: 2
Influenza A virus H3N2 [8]
  deltalog10CCID50: 2
Influenza A virus H3N2 [9]
  deltalog10CCID50: >2.5
Influenza A virus H3N2 [10]
  Activity: 9.4
Influenza A virus H3N2 [11]
  Activity: 7.35
Influenza A virus H3N2 [12]
  Activity: 6.45
[13]
  MNTC: 10000 µg/mL
